# Reference: ChEMBL document CHEMBL1150301, “Structure-activity relationship studies on N'-aryl carbohydrazide P2X7 antagonists” (J Med Chem, 2008)
# Assays:
# P2X purinoceptor 7 [1] = biological target: T1, P2X purinoceptor 7 (Homo sapiens, UniProt Q99572); test: Antagonist activity at human recombinant P2X7 receptor expressed in human 1321N1 cells assessed as benzoyl-ATP-induced calcium flux by FLIPR assay; type: functional, cell-based
# T1 sequence (Q99572 whole entry): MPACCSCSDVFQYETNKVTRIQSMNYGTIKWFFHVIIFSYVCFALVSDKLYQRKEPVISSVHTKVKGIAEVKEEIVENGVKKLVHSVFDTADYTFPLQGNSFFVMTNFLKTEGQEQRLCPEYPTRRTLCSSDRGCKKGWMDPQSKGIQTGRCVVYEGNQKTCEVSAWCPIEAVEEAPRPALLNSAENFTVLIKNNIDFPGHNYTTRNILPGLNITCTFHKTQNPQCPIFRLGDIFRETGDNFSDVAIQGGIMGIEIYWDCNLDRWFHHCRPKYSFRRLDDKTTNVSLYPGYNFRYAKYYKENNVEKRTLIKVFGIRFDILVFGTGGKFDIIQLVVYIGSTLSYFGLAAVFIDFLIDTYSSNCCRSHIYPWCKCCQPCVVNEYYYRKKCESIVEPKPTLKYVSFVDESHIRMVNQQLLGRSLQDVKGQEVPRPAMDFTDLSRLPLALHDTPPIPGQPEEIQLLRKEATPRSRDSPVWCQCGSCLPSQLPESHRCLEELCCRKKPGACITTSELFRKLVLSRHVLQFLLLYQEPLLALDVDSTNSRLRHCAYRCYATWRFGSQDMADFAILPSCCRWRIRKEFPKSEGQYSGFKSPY
# Method in brief: (§1)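 The human or rat P2X7 was stably transfected into 1321N1 astrocytoma cells, which lack endogenous P2X function. Cells were loaded with Fluo-4 and given a 5 min antagonist pretreatment before BzATP challenge. Ca2+ flux was read on FLIPR. Results are pIC50 ± SEM, n = 2, or ≥3 where marked.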
# P2X purinoceptor 7 [2] = biological target: T2, P2X purinoceptor 7 (Rattus norvegicus, UniProt Q64663); test: Antagonist activity at rat recombinant P2X7 receptor expressed in human 1321N1 cells assessed as benzoyl-ATP-induced calcium flux by FLIPR assay; type: functional, cell-based; method in brief: as §1
# T2 sequence (Q64663 whole entry): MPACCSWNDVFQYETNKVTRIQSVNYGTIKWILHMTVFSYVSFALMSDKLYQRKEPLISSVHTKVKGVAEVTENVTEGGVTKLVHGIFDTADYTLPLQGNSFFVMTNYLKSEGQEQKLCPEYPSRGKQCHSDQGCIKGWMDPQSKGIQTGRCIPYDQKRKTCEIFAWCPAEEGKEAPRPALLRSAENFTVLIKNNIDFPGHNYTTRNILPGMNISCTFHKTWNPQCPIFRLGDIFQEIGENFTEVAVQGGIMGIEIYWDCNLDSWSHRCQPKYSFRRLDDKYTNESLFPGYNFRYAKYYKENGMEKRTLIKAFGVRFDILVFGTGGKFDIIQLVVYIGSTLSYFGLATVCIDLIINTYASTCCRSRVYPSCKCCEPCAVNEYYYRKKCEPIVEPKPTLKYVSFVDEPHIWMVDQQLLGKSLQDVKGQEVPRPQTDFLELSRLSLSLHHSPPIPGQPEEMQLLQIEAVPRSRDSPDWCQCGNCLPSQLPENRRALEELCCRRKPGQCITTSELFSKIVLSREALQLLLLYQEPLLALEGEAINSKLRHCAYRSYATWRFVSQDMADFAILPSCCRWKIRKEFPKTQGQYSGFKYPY
# P2X purinoceptor 7 [3] = biological target: T1, P2X purinoceptor 7; test: Antagonist activity at human recombinant P2X7 receptor expressed in differentiated human THP1 cells assessed as inhibition of benzoyl-ATP-induced IL1-beta release by ELISA; type: functional, cell-based, THP-1
# Method in brief: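 THP-1 cells were differentiated with LPS and IFNγ. Compound was present while cells were stimulated with BzATP for 30 min. Released IL-1β was quantified by ELISA kit. Results are given as pIC50.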
# Rattus norvegicus [4] = test: Reversal of neuropathic pain in ip dosed L5/L6 spinal nerve tight ligation rat model assessed as paw withdrawal threshold; type: functional
# Method in brief: (§2)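 L5/L6 spinal nerve tight ligation was done 7–14 days before testing. Mechanical allodynia was measured with von Frey filaments before dosing, and rats with threshold <5 g were kept. Rats were retested 30 min after ip dosing at 30–300 µmol/kg. Reversal on the ipsilateral side was expressed relative to the contralateral side, and ED50 was derived.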
# [5] = Volume of distribution at terminal phase in rat at 5 umol/kg, iv; type: ADME, organism-based; conditions: in vivo, read-out: Vbeta
# Method in brief: (§3)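 Rats were dosed iv or ip at 5 µmol/kg in 10% DMSO/90% PEG. Plasma PK parameters were derived: Vβ, Clp, Cmax, Tmax, AUC, t1/2 and F.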
# Rattus norvegicus [6] = test: Cmax in rat at 5 umol/kg, ip; type: ADME, organism-based; set-up: dose 5 umol/kg, route intraperitoneal; conditions: in vivo; method in brief: as §3
# Rattus norvegicus [7] = test: Tmax in rat at 5 umol/kg, ip; type: ADME, organism-based; conditions: in vivo; method in brief: as §3
# Rattus norvegicus [8] = test: AUC in rat at 5 umol/kg, iv; type: ADME, organism-based, Plasma; conditions: in vivo; method in brief: as §3
# Rattus norvegicus [9] = test: AUC in rat at 5 umol/kg, ip; type: ADME, organism-based, Plasma; conditions: in vivo; method in brief: as §3
# [10] = Half life in rat at 5 umol/kg, iv; type: ADME, organism-based; conditions: in vivo; method in brief: as §3
# Rattus norvegicus [11] = test: Half life in rat at 5 umol/kg, ip; type: ADME, organism-based; conditions: in vivo; method in brief: as §3
# [12] = Bioavailability in rat at 5 umol/kg, ip; type: ADME, organism-based; conditions: in vivo; method in brief: as §3
# Rattus norvegicus [13] = test: Reversal of neuropathic pain in L5/L6 spinal nerve tight ligation rat model assessed as paw withdrawal threshold at 30 to 300 umol/kg, ip relative to contralateral paw; type: functional; method in brief: as §2
IC50 (P2X purinoceptor 7 [1]),IC50 (P2X purinoceptor 7 [2]),SMILES,other results
1380 nM,1510 nM,CC1(C)C2CCC1(C(=O)NNc1cccc3ncccc13)C(=O)C2 (stereo not drawn),
174 nM,245 nM,Cc1ccccc1NNC(=O)C1CCCCC1,
27.5 nM,123 nM,CC1CCC(C)(C(=O)NNc2cccc3ncccc23)C1(C)C (stereo not drawn),
27.5 nM,52.5 nM,O=C(NNc1cccc2ncccc12)C12CC3CC(CC1C3)C2,IC50 (P2X purinoceptor 7 [3]): 158 nM
148 nM,339 nM,Cc1ccccc1NNC(=O)CCC(C)C,
52.5 nM,51.3 nM,COc1ccc(C2(C(=O)NNc3cccc4ncccc34)CCCCC2)cc1,
22.9 nM,145 nM,CCC12CC3CC(C1)CC(C(=O)NNc1cccc4ncccc14)(C3)C2,
141 nM,257 nM,O=C(NNc1cccc2ncccc12)C1(c2cccc(F)c2)CCCCC1,
407 nM,195 nM,CCCCCCC(=O)NNc1ccccc1C,
33.9 nM,49 nM,Cc1ccccc1NNC(=O)C1CCCCCC1,
132 nM,151 nM,Cc1ccccc1NNC(=O)C1(c2ccccc2)CCCC1,
70.8 nM,148 nM,Cc1ccccc1NNC(=O)C1(C)CCCCC1,
11.5 nM,33.9 nM,O=C(NNc1ccccc1Cl)C12CC3CC(CC(C3)C1)C2,
372 nM,,O=C(NNc1ccc(Cl)cc1Cl)C12CC3CC(CC(C3)C1)C2,pIC50 (P2X purinoceptor 7 [2]; 1321-n1): > 5
832 nM,977 nM,O=C(NNc1cccnc1)C12CC3CC(CC(C3)C1)C2,
977 nM,2450 nM,COc1ccc(NNC(=O)C23CC4CC(CC(C4)C2)C3)cc1,
57.5 nM,135 nM,Cc1ccc(C)c(NNC(=O)C23CC4CC(CC(C4)C2)C3)c1,

IC50 (P2X purinoceptor 7 [1]),IC50 (P2X purinoceptor 7 [2]),SMILES,other results
10.2 nM,44.7 nM,O=C(NNc1cccc2ncccc12)C12CC3CC(CC(C3)C1)C2,IC50 (P2X purinoceptor 7 [3]): 5.01 nM; ED50 (Rattus norvegicus [4]): 92 µmol/kg; Vd [5]: 0.9 L/kg; Cmax (Rattus norvegicus [6]): 440 ng/mL; Tmax (Rattus norvegicus [7]): 30 min; AUC (Rattus norvegicus [8]): 940 ng·h/mL; AUC (Rattus norvegicus [9]): 390 ng·h/mL; half-life [10]: 24 min; t1/2 (Rattus norvegicus [11]): 36 min; bioavailability [12]: 42%; Activity (Rattus norvegicus [13]): 68%
324 nM,468 nM,O=C(NNc1cccc(F)c1)C12CC3CC(CC(C3)C1)C2,
39.8 nM,204 nM,O=C(NNc1ccccc1F)C12CC3CC(CC(C3)C1)C2,
38.9 nM,151 nM,Cc1ccccc1NNC(=O)CC1CCCCC1,
219 nM,427 nM,O=C(NNc1ccccn1)C12CC3CC(CC(C3)C1)C2,
191 nM,324 nM,O=C(NNc1cccc2ncccc12)C1(c2ccccc2F)CCCCC1,
57.5 nM,603 nM,O=C(CC12CC3CC(CC(C3)C1)C2)NNc1cccc2ncccc12,
282 nM,1070 nM,O=C(NNc1ccc(F)cc1)C12CC3CC(CC(C3)C1)C2,
11.7 nM,28.2 nM,Cc1ccccc1NNC(=O)C12CC3CC(CC(C3)C1)C2,
110 nM,275 nM,O=C(NNc1ccccc1)C12CC3CC(CC(C3)C1)C2,
70.8 nM,174 nM,O=C(NNc1cccc2ncccc12)C1(c2ccc(F)cc2)CCCCC1,
51.3 nM,174 nM,O=C(NNc1cccc2nc(Cl)ccc12)C12CC3CC(CC(C3)C1)C2,
18.6 nM,31.6 nM,CC1(C(=O)NNc2cccc3ncccc23)CC2C=CC1C2 (stereo not drawn),
10.2 nM,35.5 nM,O=C(NNc1cccc2ncccc12)C12CC3CC(CC(Cl)(C3)C1)C2,IC50 (P2X purinoceptor 7 [3]): < 1 nM
34.7 nM,51.3 nM,O=C(NNc1cccc(Cl)c1Cl)C12CC3CC(CC(C3)C1)C2,
275 nM,2240 nM,O=C(NNc1cccc2ncccc12)C12CC3CC(CC(O)(C3)C1)C2,
33.9 nM,151 nM,O=C(NNc1cccc2cnccc12)C12CC3CC(CC(C3)C1)C2,

SMILES,IC50 (P2X purinoceptor 7 [1]),IC50 (P2X purinoceptor 7 [2]),other results
CC1(C)C(C(=O)NNc2cccc3ncccc23)C1(C)C,200 nM,155 nM,
